Bioassay records (PubChem)
SIRT5 block: blocks human SIRT5 desuccinylation of peptide; inhibition, % at 15 µM; AID 652115; 330,000 tested, 1.1% active; Q9NXA8; Purified SirT5, succinyl-peptide AMC, trypsin-coupled fluorescence; in the data active = inhibition above about 15%; inconclusive = no clear call, values can overlap the other calls
Target sequence (Q9NXA8 whole entry, looked up): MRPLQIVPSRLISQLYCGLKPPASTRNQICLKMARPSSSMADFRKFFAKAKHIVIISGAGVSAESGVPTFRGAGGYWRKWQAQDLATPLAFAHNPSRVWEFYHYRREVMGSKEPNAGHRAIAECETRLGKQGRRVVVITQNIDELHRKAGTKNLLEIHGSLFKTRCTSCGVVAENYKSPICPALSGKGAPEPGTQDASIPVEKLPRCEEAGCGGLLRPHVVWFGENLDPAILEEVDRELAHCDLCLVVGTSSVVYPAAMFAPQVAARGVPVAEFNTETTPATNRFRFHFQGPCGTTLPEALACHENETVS
FN deposition inh: fibronectin deposition inhibition; inhibition, % at 12.6 µM; AH1F fibroblasts, Alexa488-fibronectin deposition fluorescence, overnight; 350,000 tested, 0.086% active;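 active = mean inhibition across replicates of 30% or more, regardless of how many single replicates reach that level; inconclusive = mean under 30% yet at least half of replicates reach 30%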
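Material: AH1F fibroblasts assembling fluorescent fibronectin matrix; amount: 10000 AH1F cells/well; medium: DMEM, 2% serum; reagent: Alexa488-fibronectin, 24 nM final in well; dosing: single compound dose, delivered by pin transfer; incubation: 1 h adhesion, overnight exposure; detection: fluorescence after three HBSS washes, excitation 485 nm, emission 525 nm; measure: fibronectin deposition inhibition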
XiGFP reactiv: reactivates the inactive X chromosome in mouse fibroblasts; AID 743238; activation, % at 7.58 µM; XiGFP mouse fibroblasts, % GFP-positive cells imaging, 3 d; cells co-treated with 5-aza-dC sensitizer; scaled so ellipticine positive control = 100%; 360,000 tested, 0.055% active;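 active = mean normalized replicate activation at least 10% and every replicate at or above 10%; inconclusive = only one of the two criteria met; inactive = mean below 10% and not all replicates reach 10%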
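Material: XiGFP fibroblasts, SV40-immortalized; Buffer or medium: DMEM containing 5-aza-dC; Compound dosing: single point; Times: 3 days compound exposure.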
ARNT TACC3 PPI: disrupts binding between human ARNT and TACC3. Q9Y6A5. AlphaScreen His-ARNT PAS-B/GST-TACC3 binding, luminescence; TACC3 fragment carries E629A point mutation. inhibition, % at 9.99 µM. 390,000 tested, 0.66% active;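 active = mean inhibition of replicates at least 50% and at least half of replicates each reaching 50%; inconclusive = half or more replicates reach 50% but mean below 50%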
DENV2 CPE: inhibitors of DENV2 cytopathic effect; CPE inhibition, % at 9.99 µM; 350,000 tested, 1.7% active; DENV2-infected cells, cytopathic effect rescue, plate reader; AID 651640; in the data active = CPE inhibition above about 20%, passing the limit was not always enough; inconclusive = no clear call, values can overlap the other calls; tested in BHK-21 cells
FGF22 binding: binders of recombinant human FGF22 by thermal shift. activity (Tm shift, normalised), % at 9.99 µM. 340,000 tested, 1.5% active. Q9HCT0. SYPRO orange fluorescence; percent of sucrose octasulfate shift, DMSO zero;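 active = mean Tm shift, scaled 0 neutral to 100 positive control, at about 1.3% or above, every replicate too, limit read from the data; inconclusive = no clear call, values can overlap the other calls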
Target sequence (Q9HCT0 whole entry, looked up): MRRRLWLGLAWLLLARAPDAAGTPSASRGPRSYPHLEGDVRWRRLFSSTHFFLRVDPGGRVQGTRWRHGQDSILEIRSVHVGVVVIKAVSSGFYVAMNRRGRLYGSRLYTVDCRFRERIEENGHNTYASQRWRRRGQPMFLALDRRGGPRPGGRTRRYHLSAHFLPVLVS
Of the large screens only hits and unclear results are named; the others gave an inactive call; ! = not confirmed by another sample. An excerpt weighted towards active compounds, which were near 3.8% of everything screened.

C[C@@H]1CN([C@@H](C)CO)C(=O)Cc2cc(NC(=O)CCN3CCOCC3)ccc2O[C@H]1CN(C)Cc1ccc(-c2ccccc2)cc1	DENV2 CPE 32 (no result: FN deposition inh, ARNT TACC3 PPI)
O=C(NCC[C@@H]1CC[C@@H](NS(=O)(=O)c2ccc(Cl)cc2)[C@H](CO)O1)c1ccccc1F	SIRT5 block 18 (no result: FN deposition inh, ARNT TACC3 PPI)
NC(=S)N=Nc1c(O)[nH]c2ccc(F)cc12	none
CCN(C(C)=O)c1cnc(C=NNC(N)=S)c2ccccc12	ARNT TACC3 PPI 86
C[C@H](CO)N1C[C@H](C)[C@H](CN(C)Cc2ccccn2)Oc2ncc(C#Cc3cccc(F)c3)cc2C1=O	none
CC[C@@H]1C/C=C\C[C@@H](c2ccccc2)NC(=O)CCC(=O)N1	none (no result: SIRT5 block, ARNT TACC3 PPI, DENV2 CPE, FGF22 binding)
Cc1ccc(-c2csc3ncnc(Oc4cccc5ccc(C)nc45)c23)cc1	FGF22 binding 44
COc1ccc2c(c1OC)CN(C)CCc1cc3c(cc1C(=O)C2)OCO3	FGF22 binding 43 (no result: FN deposition inh)
CC(=O)N(C)C[C@@H]1Oc2ncc(C#Cc3cccc(F)c3)cc2C(=O)N([C@H](C)CO)C[C@H]1C	SIRT5 block 21
Cc1nc(-c2ccccc2)sc1C(=O)O	none (no result: DENV2 CPE)
CCN1CCN(CC(O)COC(c2ccccc2)c2ccccc2)CC1 (configuration not stated)	FGF22 binding 44
Cc1ccc(-c2nc(CS(=O)CC(=O)NCc3ccccn3)c(C)o2)cc1 (configuration not stated)	none
C[C@H]1CN(C)C(=O)Cc2cc(N(C)C)ccc2O[C@@H]1CN(C)C	none (no result: SIRT5 block, ARNT TACC3 PPI, DENV2 CPE, FGF22 binding)
NS(=O)(=O)c1ccc(CCNC(=O)CCS(=O)(=O)c2ccc(Br)cc2)cc1	SIRT5 block 16
COC(=O)N(C)C[C@H]1OCc2ccccc2-c2ccccc2C(=O)N([C@H](C)CO)C[C@@H]1C	none (no result: SIRT5 block, ARNT TACC3 PPI, DENV2 CPE, FGF22 binding)
Cc1ccc(C(C[N+](=O)[O-])c2c(C)[nH]n(-c3ccccc3)c2=O)cc1 (configuration not stated)	SIRT5 block 26.0, ARNT TACC3 PPI 51.4
C[C@@H]1CN([C@H](C)CO)C(=O)c2cc(NC(=O)c3ccccc3)ccc2O[C@@H](C)CCCCO[C@@H]1CN(C)C(=O)CCCN(C)C	none (no result: FN deposition inh, FGF22 binding)
C[C@@H]1CN([C@H](C)CO)C(=O)c2cccc(NC(=O)c3nc4ccccc4s3)c2O[C@H]1CN(C)C(=O)NC1CCCCC1	DENV2 CPE 45
O=C(Cc1cccc(C(F)(F)F)c1)Nc1ccc(S(=O)(=O)N2CCCC2)cc1	DENV2 CPE 79
Cc1noc(C)c1NC(=O)NCC[C@H]1CC[C@@H](NC(=O)c2ccc(F)cc2)[C@H](CO)O1	none
O=C(Cc1ccccc1)N1CC[C@H]2[C@H](CO)Nc3ccc(C#Cc4cccc(F)c4)cc3[C@H]21	none (no result: ARNT TACC3 PPI, FGF22 binding)
CCOC(=O)c1c(SCCN2CCCCC2)n(-c2ccccc2)c(=S)n(-c2ccccc2)c1=O	DENV2 CPE 23
C[C@@H]1CN([C@H](C)CO)C(=O)CCCn2nncc2CO[C@H]1CN(C)S(=O)(=O)c1ccc(Cl)cc1	SIRT5 block 19!
COCCCNC(=S)Nc1cc(C)c(C)cc1C	none
O=c1c2c(-c3ccccc3)csc2ncn1/N=C/c1cccc([N+](=O)[O-])c1O	ARNT TACC3 PPI 72
COc1cccc(-c2ccc3c(c2)[C@H]2[C@H](CCN2S(=O)(=O)c2ccccc2C)[C@H](CO)N3)c1	DENV2 CPE 39
COc1ccc2nc(/C=N/NC(=O)[C@H](CCSC)NC(=O)OC(C)(C)C)ccc2c1	none (no result: SIRT5 block, DENV2 CPE, FGF22 binding)
CCOC(=O)Cc1csc(NC(=O)Cn2cnc3c2c(=O)n(C)c(=O)n3C)n1	SIRT5 block 25 (no result: DENV2 CPE)
C[C@H](CO)N1C[C@H](C)[C@@H](CN(C)S(C)(=O)=O)Oc2ccc(NC(=O)C3CC3)cc2CC1=O	none (no result: FN deposition inh)
CCNc1ccc(C(=O)OCC(=O)N(Cc2ccccc2)C(C)(C)C)cc1[N+](=O)[O-]	FGF22 binding 43.0
C[C@@H]1CN([C@H](C)CO)C(=O)c2cccc(NC(=O)C3CC3)c2O[C@@H]1CN(C)Cc1ccncc1	none (no result: FN deposition inh)
C[C@@H]1CN([C@H](C)CO)C(=O)CCCn2cc(nn2)CO[C@H]1CN(C)S(=O)(=O)c1ccc(F)cc1	SIRT5 block 23!
CN1C(=O)c2cc(NS(=O)(=O)c3ccccc3Cl)ccc2OC[C@@H]2O[C@@H](CC(=O)O)CC[C@H]21	none
O=c1[nH]c2ccc(Cl)cc2c(O)c1Cc1ccccc1	FGF22 binding 44
O=C(N[C@H]1CC[C@@H](CCNS(=O)(=O)c2ccc(F)cc2)O[C@@H]1CO)C1CCC1	SIRT5 block 18
Cc1cc(Nc2ccc(F)cc2)n2nc(C)nc2n1	none (no result: SIRT5 block, ARNT TACC3 PPI)
O=C(NCCO)C(=O)c1c(-c2ccc(Cl)cc2)cc2ccccn12	FGF22 binding 43.8 (no result: ARNT TACC3 PPI)
CCOc1ccc(C(=O)N/N=C/c2cccc3cccnc23)cc1	ARNT TACC3 PPI 65 (no result: SIRT5 block, FN deposition inh, XiGFP reactiv, DENV2 CPE, FGF22 binding)
COc1ccc(-c2ccc3c(c2)[C@H]2[C@H](CCN2C(=O)CN2CCOCC2)[C@@H](CO)N3)cc1	DENV2 CPE 100.1
O=C(O)C1=C[C@@H](c2ccc3c(c2)Cc2ccccc2-3)C[C@@H](OCCCCO)O1	none (no result: FN deposition inh, XiGFP reactiv)
COC(=O)[C@]12CCCCC=C1N(Cc1cccc3ccccc13)C(=O)[C@H](CC(=O)NCC1CCCCC1)C2	SIRT5 block 22 (no result: ARNT TACC3 PPI, FGF22 binding)
Cc1ccc2nc(-c3ccc(NC(=S)NC4CC(C)(C)NC(C)(C)C4)cc3)sc2c1	FGF22 binding 43
C[C@H](CO)N1C[C@H](C)[C@@H](CN(C)C(=O)c2ccncc2)Oc2ncc(C#C[C@@H](C)O)cc2C1=O	none (no result: FN deposition inh)
CN(C)S(=O)(=O)c1ccc(N=Cc2c(C(F)(F)F)[nH]n(C)c2=O)cc1	FGF22 binding 44
COc1ccc2c3c([nH]c2c1)[C@H](CO)N(C(=O)Nc1ccc(F)cc1)CC31CCN(C(=O)Nc2ccc3c(c2)OCO3)CC1	DENV2 CPE 61 (no result: ARNT TACC3 PPI)
